Measured values: paper PMC11986672 (RSC Medicinal Chemistry, 2025)
Values joined by “and” are separate entries in the source; they are usually repeats but may differ in a detail not shown here. Identical values can stand only once. “Also recorded” adds a separate entry of the source. Like-named read-outs stand apart in the source and are kept apart here.

Key:
[1] = tested on: human endometrial cancer (HEC1A) cells; assay: MTT cytotoxicity assay, HEC1A; type: cell-based; conditions: for IC50: Homo sapiens, HEC-1-A, 48 h, read-out: HEC1A IC50, MTT cell viability, 48 h, n = 3 biological repeats; for Selectivity ratio: IC50 MAD11 divided by IC50 HEC1A
Summary of the method: (§1)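 HEC1A (5000/well) and MAD11 (2500/well) cells were seeded and held overnight at 37 °C. Test compound was reconstituted in DMSO and serially diluted in medium to final 160, 80, 40, 20, 10, 5, 2.5 and 1.25 μM, in triplicate, with matched DMSO in all wells. After 48 h, MTT was added for 3 h, formazan solubilised (4 mM HCl, 0.1% NP-40, isopropanol) and absorbance read at 590/620 nm. IC50 was taken against vehicle controls; selectivity = MAD11 IC50 / HEC1A IC50.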

[2] = tested on: HEC1A endometrial cancer cells; assay: Thiol rescue experiment; type: cell-based, human; conditions: for rescue of cytotoxicity by NAC and GSH pre-treatment: NAC or GSH 2 mM for 40 min; for IC50: Homo sapiens, HEC-1-A; for ΔIC50 (+GSH): IC50 with GSH minus IC50 of compound alone; for ΔIC50 (+NAC): IC50 with NAC minus IC50 of compound alone
Summary of the method: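 HEC1A cells were seeded on day 1 (5000/well). On day 2 they were pre-treated 40 min with NAC or GSH, 2 mM in medium neutralised to pH 7.4. Test compound was then added (final 160–1.25 μM serial dilutions, triplicate, equal DMSO), with 48 h incubation. The MTT readout (3 h, absorbance 590/620 nm) followed. IC50 was compared with cells given no thiol.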

[3] = 10 mg kg−1 via oral gavage in C57BL/6 mice; cited from earlier work
[4] = tested on: CALU-1 (lung squamous cell carcinoma); assay: MTT cytotoxicity assay, CALU-1; type: cell-based; conditions: Homo sapiens, Calu-1, read-out: Mean IC50 CALU-1
Summary of the method: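 Uses the HEC1A MTT protocol: test compound in DMSO, diluted to final 160 down to 1.25 μM in two-fold steps, in triplicate, with equal DMSO in controls. […] CALU-1 was cultured in MEM in place of DMEM. […]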

HEC1A cancer cells = assay: Oxygen consumption rate assay; type: cell-based, human; conditions: over 120 minutes, compared to vehicle (DMSO) control, 21 at 20 μM
Summary of the method: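 Seahorse XF96 OCR assay. HEC1A cells (15 000/well) adhered 24 h in DMEM, 10% FBS, penicillin/streptomycin at 37 °C, 5% CO₂. Medium was then swapped for unbuffered phenol-red-free DMEM (25 mM glucose, 4 mM glutamine, 1 mM pyruvate, pH 7.4), with 40 min degassing at 37 °C without CO₂. Three baseline reads preceded compound injection; 11 cycles (3 min wait, 3 min mix, 2 min measure) followed. OCR was normalised to the third baseline reading; DMSO served as vehicle control.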

[5] = tested on: noncancerous human endometrial stromal (MAD11) cells; assay: MTT cytotoxicity assay, MAD11; type: cell-based; conditions: MAD11, 48 h, read-out: MAD11 IC50
Summary of the method: as §1

[6] = Pharmacokinetic profiling in vivo; design: species or system C57BL/6 mice

| Compound | IC50 [1] | Selectivity ratio [1] | rescue of cytotoxicity by NAC and GSH pre-treatment ([2]; HEC1A) | IC50 ([2]; read-out: +GSH IC50 ± SEM) | IC50 ([2]; read-out: +NAC IC50) | ΔIC50 (+GSH) [2] | ΔIC50 (+NAC) [2] | half-life [3] | IC50 [4] | maximum OCR increase (HEC1A cancer cells) | IC50 [5] | decrease of potency with GSH pre-treatment (times) ([2]; HEC1A, GSH 2 mM) | decrease of potency with NAC pre-treatment (times) ([2]; HEC1A, NAC 2 mM) | IC50 ([2]; read-out: Alone IC50) | half-life ([6]; C57BL/6, mouse, plasma, po, 20 mg/kg) | half-life longer than BH10 ([6]; oral administration, versus BH10 t1/2 = 21.6 min) |
| --- | --- | --- | --- | --- | --- | --- | --- | --- | --- | --- | --- | --- | --- | --- | --- | --- |
| O=C1C(Cl)=C(NCCN2CCOCC2)C(=O)c2ccccc21 [BH10, 2-chloro-3-[(2-morpholin-4-ylethyl)amino]naphthalene-1,4-dione, reference compound] | 10.2 µM | 2.51 | rescued | > 80 µM | 58 µM | >+69.78 μM | +47.78 μM | 21.6 min | 16.7 µM | up to 200% | 25.6 µM | – | – | – | – | – |
| O=C1C(Cl)=C(NCCCN2CCCCC2)C(=O)c2ccccc21 [Compound 21, 2-Chloro-3-((3-(piperidin-1-yl)propyl)amino)-[1,4]-naphthoquinone] | 1.83 µM | 2.62 | partially rescued | 16 µM | 13 µM | +14.17 μM | +11.17 μM | – | 4.7 µM | approximately 280% | 4.79 µM | 8.7 times | 7.1 times | 1.83 µM | – | – |
| Cc1nc2c(n1CCCN1CCCCC1)C(=O)c1ccccc1C2=O [Compound 44, 2-Methyl-1-(3-(piperidin-1-yl)propyl)-1H-naphtho[2,3-d]imidazole-4,9-dione] | 6.4 µM | 3.6 and 3.59 | did not rescue; also recorded: unaffected | 7.4 µM | 6.8 µM | +1.00 μM | +0.40 μM | – | 15.4 µM | 130% | 23 µM | – | – | 6.4 µM | 26.8 min | 5.2 min |
